Calls of active or inactive are those of the source.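 How the source made its calls, unless noted: active means fluorescence slope higher than the sample average by over 3 SD (cut at about -0.22 in these data, passing the limit was not always enough); inactive means the rest.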
Assays:
[1] = inhibitors of TNFa-induced NFkB p65 translocation, primary screen, imaging, HUVEC, MLSMR starter and 10KST1 sets (AID 438;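 active means inhibition above 20% together with a positive visual image hit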;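 further: compound added about 3h40 before a 20 min TNFalpha stimulation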;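 on inhibition: signal is the nuclear over cytoplasmic p65 intensity ratio per well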); conditions: HUVEC TNFa-induced p65 nuclear translocation; cell count: measured here: nuclei count (cytotoxicity indicator), at 2.08 µM; inhibition: at 2 µM, stronger effect = higher value, 0% TNFa-plus-vehicle, 100% no-TNFa wells
[2] = endothelial E-selectin expression blockers – imaging, HUVEC, immunofluorescence, MLSMR starter and 10KST1 sets, primary screen (AID 487;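 active means visually confirmed hit in the image check and inhibition above 20%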;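 on inhibition: signal is fraction of cell area covered by stained E-selectin grains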;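 on nuclei count: 100% = median nuclei count of all wells on the same plate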); conditions: HUVEC TNFalpha-induced E-selectin immunofluorescence imaging, at 2 µM; inhibition: stronger effect = higher value; nuclei count: measured here: cell number, toxicity
[3] = Primary imaging screen for DUSP6 inhibitors that restore phospho-Erk in transfected HeLa cells, chemical complementation (AID 609;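 active means compounds giving at least 50% inhibition in the cell-based MKP-3 phosphatase rescue imaging test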;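 on inhibition: phospho-Erk level distribution per well compared with pooled transfected vehicle control wells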); conditions: HeLa MKP-3 transfected, phospho-Erk imaging KS statistic, at 10 µM, cells stimulated with TPA for 15 min
[4] = target: Dual specificity protein phosphatase 6 (Homo sapiens) (UniProt Q16828); assay: as above; conditions: HeLa MKP-3 transfected, phospho-Erk imaging KS statistic; at 10 µM; stronger effect = higher value; cells stimulated with TPA for 15 min
Sequence of Dual specificity protein phosphatase 6 (Homo sapiens) (Q16828 whole entry, looked up): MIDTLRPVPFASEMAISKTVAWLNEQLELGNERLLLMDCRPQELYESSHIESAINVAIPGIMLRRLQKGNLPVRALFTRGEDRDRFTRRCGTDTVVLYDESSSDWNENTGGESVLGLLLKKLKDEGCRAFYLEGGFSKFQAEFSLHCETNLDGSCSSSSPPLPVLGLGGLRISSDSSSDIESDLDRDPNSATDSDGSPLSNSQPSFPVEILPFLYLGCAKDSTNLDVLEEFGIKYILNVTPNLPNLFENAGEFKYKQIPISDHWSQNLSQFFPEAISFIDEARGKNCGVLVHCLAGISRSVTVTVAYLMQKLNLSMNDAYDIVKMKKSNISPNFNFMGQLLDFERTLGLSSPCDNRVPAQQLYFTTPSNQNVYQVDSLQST

[5] = target: Voltage-gated potassium channel subunit beta-2 (Rattus norvegicus) (UniProt P62483); assay: inhibitors of rat Kvbeta2 reductase activity – biochemical, NADPH fluorescence, primary screen (AID 622); conditions: recombinant KvBeta, 4-cyanobenzaldehyde reduction, at 10 µM, stronger effect = higher value;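 further: slope of raw intensity against log time taken from 70 to 1610 s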
Sequence of Voltage-gated potassium channel subunit beta-2 (Rattus norvegicus) (P62483 whole entry, looked up): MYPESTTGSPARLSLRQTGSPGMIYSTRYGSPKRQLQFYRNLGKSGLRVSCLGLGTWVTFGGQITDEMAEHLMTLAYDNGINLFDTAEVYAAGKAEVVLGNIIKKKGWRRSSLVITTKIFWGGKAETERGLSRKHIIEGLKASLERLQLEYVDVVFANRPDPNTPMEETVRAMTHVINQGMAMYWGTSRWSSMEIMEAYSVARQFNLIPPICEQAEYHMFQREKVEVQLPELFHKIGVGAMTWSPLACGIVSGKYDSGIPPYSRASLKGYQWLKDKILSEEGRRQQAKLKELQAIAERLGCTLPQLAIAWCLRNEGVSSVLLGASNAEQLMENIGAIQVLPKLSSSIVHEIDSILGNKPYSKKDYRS

[6] = target: Voltage-gated potassium channel subunit beta-2 (Rattus norvegicus) (UniProt P62483); assay: enhancers of rat Kvbeta2 NADPH turnover – biochemical, NADPH fluorescence, primary screen (AID 623;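 active means NADPH fluorescence slope more negative than the mean of all samples by about 3 SD, 99.7% confidence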;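 further: fluorescence intensity change per second fitted from 20 to 320 s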); conditions: Recombinant KvBeta, NADPH fluorescence decrease slope, 10 min; at 10 µM; stronger effect = lower value
[7] = target: Muscarinic acetylcholine receptor M4 (Homo sapiens) (UniProt P08173); assay: M4-linked GIRK flux change, two-sided – cell-based, HEK293 M4/GIRK, thallium flux, BTC-AM, M4 allosteric agonist project, primary screen (AID 625;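 active means fluorescence slope after compound addition differing from the mean of all tested samples at 99.7% confidence, mostly higher but some lower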;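 further: thallium influx through GIRK channels coupled to M4 in HEK293 cells with BTC-AM dye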); conditions: at 10 µM, actives lie on both sides
Sequence of Muscarinic acetylcholine receptor M4 (Homo sapiens) (P08173 whole entry, looked up): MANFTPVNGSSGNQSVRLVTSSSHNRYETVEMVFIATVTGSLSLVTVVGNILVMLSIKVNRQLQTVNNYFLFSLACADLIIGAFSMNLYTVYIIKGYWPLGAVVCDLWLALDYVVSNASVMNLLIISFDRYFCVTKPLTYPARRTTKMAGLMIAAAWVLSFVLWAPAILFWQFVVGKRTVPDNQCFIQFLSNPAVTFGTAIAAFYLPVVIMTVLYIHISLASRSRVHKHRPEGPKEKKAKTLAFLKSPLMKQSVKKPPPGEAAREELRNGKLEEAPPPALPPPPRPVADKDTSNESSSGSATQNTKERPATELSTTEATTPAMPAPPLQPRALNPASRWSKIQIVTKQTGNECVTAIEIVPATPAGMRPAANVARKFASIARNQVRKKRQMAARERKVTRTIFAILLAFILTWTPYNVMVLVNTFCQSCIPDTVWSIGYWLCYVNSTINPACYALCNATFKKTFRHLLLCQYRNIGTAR
Method in brief: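 Material: HEK293 cells with M4 receptor and GIRK channels; Times: cells overnight at 37 °C, BTC-AM loading 1 h, reads 2 min total; Technique: kinetic BTC-AM fluorescence sampled at 1 Hz, 10 s pre-addition baseline; Read-out basis: slope over 15–24 s of trace normalized to starting intensity; Controls: carbachol positive, DMSO negative.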

[8] = inhibitors of larval lipid processing in zebrafish, primary screen, whole organism, PED6 fluorescence, gall bladder and intestine (AID 686;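 active means a full or partial loss of lipid-probe fluorescence in the fish gall bladder, intestine or both, judged by eye; inactive means no fluorescence loss, or compound toxic to the fish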;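 further: larvae 5 to 7 days old with five fish per well; signal comes from phospholipase A2 cleavage of quenched PED6 carried via bile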); conditions: Zebrafish larvae PED6 lipid processing, fluorescence scoring; screened at 20 µM (by protocol)
Method in brief: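 Incubation: overnight exposure of larvae to compound plus PED6 / Test system: live zebrafish larvae aged 5-7 days, whole organism / Amount: 5 larvae per well / Read-out basis: visual per-well fluorescence inhibition score / Signal: visual fluorescence microscopy scoring of gall bladder, gut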

[9] = loss of swimming-algae plug formation – whole organism, Chlamydomonas reinhardtii, WT vs cilia-less mutant, absorbance, 96-well, primary screen (AID 463189;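 active means inhibition at or above 50% relative to wild type and mutant plate controls; inactive means inhibition below 50%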;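 further: 0% = wild type cc124 cells in DMSO and 100% = ciliumless bld1 mutant cells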); conditions: Chlamydomonas reinhardtii gravitaxis, OD600 absorbance, 2 days; at 10 µM; stronger effect = higher value
[10] = measured here: cell density z-score
[11] = measured here: nuclear c-Myc green intensity z-score
[12] = measured here: nuclear pErk red intensity z-score, stronger effect = higher value

Row | SMILES | cell count [1] | inhibition [1] | inhibition [2] | nuclei count [2] [%] | z-score [3, 10] | z-score [3, 11] | z-score [3, 12] | inhibition [4] | fluorescence slope [5] | NADPH fluorescence slope [6] | fluorescence slope [7] | outcome [8] | inhibition [9]
1 | Cc1ccc(CNC(=O)c2cc3c(=O)n4ccccc4nc3n(Cc3ccco3)c2=N)cc1 | 620 | 2.6% (inactive) | 18.3% (inactive) | 134 | -0.0379 | 0.826 | -0.239 | -2.29% (inactive) | -0.456 (inactive) | -4.8e-05 (inactive) | 0.00363 (inactive) | active; weak signal in gallbladder and intestine | 32.6% (inactive)
2 | COc1ccc(/C(O)=C2/C(=O)C(=O)N(CCCN(C)C)C2c2ccccc2)cc1Cl (stereo not drawn) | 690 | -2% (inactive) | -71.3% (inactive) | 159 | 0.886 | -1.15 | 1.23 | 4.25% (inactive) | -0.452 (inactive) | -6.6e-05 (inactive) | 0.00499 (inactive) | inactive | 20.4% (inactive)
3 | C=CCn1c(=O)c(C(=O)NCCN(CC)CC)c(O)c2ccccc21 | 560 | 0% (inactive) | -97% (inactive) | 170 | 1.11 | -0.484 | 1.3 | 27.8% (inactive) | -0.368 (inactive) | -2.4e-05 (inactive) | 0.00442 (inactive) | inactive | 42.6% (inactive)
4 | Cc1cc(C)c(S(=O)(=O)O)c(C)n1 | 533 | -13.8% (inactive) | 6.7% (inactive) | 203 | -0.302 | 0.575 | 0.985 | -5.95% (inactive) | -0.393 (inactive) | -4.7e-05 (inactive) | 0.00523 (inactive) | inactive | -7.08% (inactive)
5 | CCC1CC2(C)NC(=O)c3c(sc4c3CC(C)(C)OC4)N2C1=O (stereo not drawn) | 497 | -0.8% (inactive) | -48.8% (inactive) | 175 | 0.444 | 0.00352 | -0.401 | 1.98% (inactive) | -0.397 (inactive) | 3.9e-06 (inactive) | 0.00496 (inactive) | inactive | 31.2% (inactive)
6 | Cn1c(N2CCN(c3ccccn3)CC2)nc2c1c(=O)n(Cc1ccc(Cl)cc1)c(=O)n2C | 678 | 5.8% (inactive) | -153% (inactive) | 180 | -0.409 | -1.46 | -0.591 | 27.8% (inactive) | -0.498 (inactive) | -2.6e-05 (inactive) | 0.00592 (inactive) | inactive | 24.6% (inactive)
7 | CCCCOC(=O)CCc1nc2ccccc2[nH]1 | 716 | -2.4% (inactive) | -50.5% (inactive) | 195 | -0.361 | 0.108 | 1.13 | -3.97% (inactive) | -0.484 (inactive) | -5.5e-05 (inactive) | 0.00514 (inactive) | inactive | 8.4% (inactive)
8 | CCCCC(=O)c1c(C)cc(C)[nH]c1=O | 721 | -6.7% (inactive) | -99.5% (inactive) | 191 | 0.203 | 0.876 | 0.0182 | 3.97% (inactive) | -0.482 (inactive) | -7.1e-05 (inactive) | 0.00582 (inactive) | inactive | 0.273% (inactive)
9 | Cc1ccc(C(=O)NCC(C)(C)O)cc1 | 554 | -5.3% (inactive) | -1.3% (inactive) | 87.7 | -0.652 | -0.297 | -0.959 | -3.95% (inactive) | -0.473 (inactive) | -8.2e-05 (inactive) | 0.00553 (inactive) | inactive | -5.2% (inactive)
10 | CC(NC(=O)Nc1cccnc1)(C(F)(F)F)C(F)(F)F | 706 | -5.1% (inactive) | -177% (inactive) | 184 | 0.533 | -0.524 | 0.0759 | 7.93% (inactive) | -0.454 (inactive) | -0.000301 (inactive) | 0.00556 (inactive) | inactive | 0.542% (inactive)
11 | CC(C)OCCCn1c(=N)c(C(N)=S)cc2c(=O)n3ccccc3nc21 | 619 | -7.9% (inactive) | -3% (inactive) | 149 | 1.16 | -1.47 | -1.15 | 17.7% (inactive) | -0.454 (inactive) | -4.1e-05 (inactive) | 0.00453 (inactive) | inactive | 22.8% (inactive)
12 | Cn1ncc(N=Cc2ccccc2O)c1C(=O)N1CCOCC1 | 723 | 6.6% (inactive) | -60.6% (inactive) | 172 | -0.778 | -0.56 | 0.451 | 7.93% (inactive) | -0.486 (inactive) | -9.6e-05 (inactive) | 0.00481 (inactive) | inactive | 32.2% (inactive)
13 | CC1(C)Cc2c(C#N)c(SCCOc3ccccc3)nc(N3CCOCC3)c2CO1 | 387 | -7.4% (inactive) | -56.3% (inactive) | 82.1 | -1.25 | 1.29 | 1.84 | 5.42% (inactive) | -0.415 (inactive) | -3.7e-05 (inactive) | 0.00791 (inactive) | inactive | 25.7% (inactive)
14 | Nc1ccc2oc(-c3ccccc3Cl)nc2c1 | 644 | -0.2% (inactive) | 7.8% (inactive) | 145 | 0.0664 | -0.553 | -0.135 | -7.67% (inactive) | -0.136 (inactive) | -5.7e-05 (inactive) | 0.00466 (inactive) | inactive | 26.6% (inactive)
15 | Cc1ccc(C(=O)C2=C(O)C(=O)N(CCN3CCOCC3)C2c2ccccn2)o1 (stereo not drawn) | 403 | 1.7% (inactive) | -75.7% (inactive) | 147 | -0.208 | -0.969 | -0.257 | -0.608% (inactive) | -0.474 (inactive) | -0.0001 (inactive) | 0.00402 (inactive) | inactive | -7.55% (inactive)
16 | O=C(CN1C(=O)c2ccccc2S1(=O)=O)NCCSCc1ccco1 | 373 | -5.5% (inactive) | -25.2% (inactive) | 142 | 0.363 | 0.199 | 0.301 | 20.2% (inactive) | -0.457 (inactive) | -0.000137 (inactive) | 0.00395 (inactive) | inactive | -7.41% (inactive)
17 | COC(=O)C(NC(=O)c1ccccc1)(Nc1nc(C)cs1)C(F)(F)F (stereo not drawn) | 687 | -8.5% (inactive) | -24.1% (inactive) | 152 | -0.446 | -1.08 | 0.594 | 10.9% (inactive) | -0.481 (inactive) | -3.9e-05 (inactive) | 0.00439 (inactive) | inactive | 11.6% (inactive)
18 | N#Cc1nc(COc2ccccc2)oc1N1CCCC1 | 463 | -4.6% (inactive) | -281% (inactive) | 164 | -0.447 | 1.68 | 0.969 | 4.37% (inactive) | -0.42 (inactive) | -4.6e-05 (inactive) | 0.00421 (inactive) | inactive | -0.28% (inactive)
19 | C=CCOC(=O)C1=C(C)NC(SCC(=O)Nc2ccc(C)c(Cl)c2)=C(C#N)C1c1ccco1 (stereo not drawn) | 654 | -12.4% (inactive) | -141% (inactive) | 165 | 0.0936 | -0.359 | 0.4 | 10.1% (inactive) | -0.465 (inactive) | -2.6e-05 (inactive) | 0.00959 (inactive) | inactive | 6.54% (inactive)
20 | COc1ccccc1NC(=O)Nc1nnc(C(C)C)s1 | 702 | -3.3% (inactive) | -24.3% (inactive) | 157 | -0.239 | -0.311 | 0.0371 | -5.81% (inactive) | -0.476 (inactive) | -1.2e-05 (inactive) | 0.00885 (inactive) | inactive | 3.73% (inactive)
21 | CSc1nc2[nH]c3c(c2c2nnnn12)CCCC3 | 571 | -2.3% (inactive) | -139% (inactive) | 145 | 0.625 | 0.274 | -0.282 | 13.4% (inactive) | -0.341 (inactive) | 0.000139 (inactive) | 0.00402 (inactive) | inactive | 79.4% (active)
22 | c1ccc2c(c1)CCOC2CNCCCN1CCCCC1 (stereo not drawn) | 701 | -5.5% (inactive) | -141% (inactive) | 172 | -0.992 | 1.14 | -0.201 | 1.98% (inactive) | -0.473 (inactive) | -6.5e-05 (inactive) | 0.00496 (inactive) | inactive | -4.57% (inactive)
23 | COC(=O)c1ccc(CSc2nc(N3CCOCC3)c3c(c2C#N)CC(C)(C)OC3)o1 | 563 | -4.2% (inactive) | -97.4% (inactive) | 151 | 0.813 | -0.6 | 1.8 | 1.63% (inactive) | -0.461 (inactive) | -0.000112 (inactive) | 0.00467 (inactive) | inactive | 6.95% (inactive)
24 | O=C(NCCc1ccccc1)/C(=N\O)c1ccccc1 | 555 | -5.6% (inactive) | 19.1% (inactive) | 182 | 1.61 | -1.77 | -0.308 | 13.9% (inactive) | -0.404 (inactive) | -8.5e-06 (inactive) | 0.00486 (inactive) | inactive | 2.81% (inactive)
25 | COc1ccc(N2C(=O)CC(N(Cc3ccc(S(N)(=O)=O)cc3)C(C)=O)C2=O)cc1 (stereo not drawn) | 550 | 4.1% (inactive) | 19.1% (inactive) | 126 | 0.546 | -0.739 | 0.891 | 20.2% (inactive) | -0.481 (inactive) | -3.2e-05 (inactive) | 0.00578 (inactive) | inactive | 9.88% (inactive)
26 | COc1cc(N2CCCC2)c(OC)cc1/C=c1/sc2nc3ccccc3n2c1=O | 499 | -8.5% (inactive) | -137% (inactive) | 155 | -1.29 | 0.0669 | -0.774 | 39.3% (inactive) | -0.438 (inactive) | -3.3e-05 (inactive) | 0.00712 (inactive) | inactive | 3.75% (inactive)
